The text below walks through data of ChEMBL document CHEMBL4513216, “Probing the Open Global Health Chemical Diversity Library for Multistage-Active Starting Points for Next-Generation Antimalarials” (ACS Infect Dis, 2020).

The nature of the series: Toxicity liver stage against HepG2, at 10uM. The series is classed as cell-based. Also noted: test concentration 10 uM, cell line HepG2-A16-CD81EGFP. The note with it: human, HepG2-A16-CD81EGFP cells; read-out: INHIBITION
Put shortly: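 Uninfected HepG2-A16-CD81EGFP cells, 3 × 10^3 per well, 1536-well, plated on prespotted compound at 10 μM final, parasite-free screening media added to match infected plates; puromycin 10 μM positive, DMSO 0.5% negative; run in parallel with 48 h PbLuc assay at 37 °C, 5% CO2; viability by CellTiter-Glo luminescence, normalized to controls.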
As for `CN(C)C(=O)c1nc(CN2CC(c3ccccc3)CC2=O)no1` (configuration not stated), the cytotoxicity at 10 µM worked out at 0.624%. The same measure for `Cc1nnc(N2CCCC3(CN(c4cccc(F)c4)CCO3)C2)o1` (configuration not stated): 0.777%. In the case of `O=C(CC1CC1)NCc1cn2c(n1)CN(Cc1cccc(F)c1)CC2`, the cytotoxicity at 10 µM was -85.8%.

As for `COCc1csc(NC(=O)NCc2ccsc2)n1`, the cytotoxicity at 10 µM came out at 4.53%.

As to `CCCNS(=O)(=O)c1cc2c3c(c1)c(C)cc(=O)n3CCC2`, the cytotoxicity at 10 µM was 3.94%. Under `CCCc1nc(N2CCCN(c3ncccn3)CC2)c2cnn(C)c2n1` stands -1.18%; under `O=C(C1CC1)N1CCCN(c2ncnc3c2CCNCC3)CC1`, 5.52%. Under `O=C(c1nc(COc2ccc3c(c2)OCO3)no1)N1CCCC1` stands 10.3%; under `CC(C)C(C#N)N1CCN(C(=O)c2cc(-c3ccccn3)no2)CC1` (configuration not stated), -1.54%; under `CC(=O)N1CCC(c2cncc(Oc3ccccc3)n2)CC1`, 6.05%. With `O=C(Cc1noc(C(=O)NCCO)n1)Nc1cccc(C(F)(F)F)c1`, the cytotoxicity at 10 µM was determined as 8.9%. As for `NC(=O)c1cccnc1N1C[C@H]2CC[C@@H](C1)N(Cc1ccccn1)C2=O`, the cytotoxicity at 10 µM was determined as 7.94%. Take `CNCC(=O)N1CCCC(c2cccc(Nc3nc(C)cc(C)n3)n2)C1` (configuration not stated): the cytotoxicity at 10 µM is -5.07%.

In the case of `Cn1cc(-c2cnc(N3CCOCC3)nc2)cc1C(=O)N1CCOCC1`, the cytotoxicity at 10 µM worked out at 9.8%. `Cc1ncccc1C(=O)Nc1ccc2ccn(CCN(C)C)c2c1`: the cytotoxicity at 10 µM came out at 4.08%. The same measure for `Cc1noc(C2CN(Cc3ccc4c(c3)CCO4)C2)n1`: -0.478%; for `O=C(c1ccc(Cl)s1)N1CC(c2nc(-c3ccc[nH]c3=O)no2)C1`: -1.26%. Regarding `Oc1cc(-c2ccsc2)nc(C2CCN(Cc3cccnc3)CC2)n1`, the cytotoxicity at 10 µM was determined as 2.95%.

As to `CN(Cc1ccco1)C[C@H]1OC[C@@H]2CN(c3ncc(F)cn3)CC[C@@H]21`, the cytotoxicity at 10 µM worked out at 21.9%.

`COc1cc(C2SCC(=O)Nc3ccsc32)cc(OC)c1OC` (configuration not stated): the cytotoxicity at 10 µM is -1.88%. On to `CCOc1cccc(C2CC(=O)NCc3nc(N)sc32)c1` (configuration not stated), for which the cytotoxicity at 10 µM is -9.23%. Consider `CCOCC(O)CN1CCN(C(=O)c2cc(F)ccc2C)CC1` (configuration not stated), for which the cytotoxicity at 10 µM was -6.69%. On to `COC(=O)N1CCCC(NC(=O)NCc2csc(C)n2)C1` (configuration not stated), for which the cytotoxicity at 10 µM was 3.93%. Consider `Cc1cc(O)cc(=O)n1CCCC(=O)Nc1n[nH]c2cccc(F)c12`, for which the cytotoxicity at 10 µM was -8.85%. The same measure for `O=C(O)CC1CN(Cc2ccccc2)CCO1` (configuration not stated): 6.54%. As to `CC1CCN(CC(O)CN2CCn3c(nnc3C3CC3)C2)CC1` (configuration not stated), the cytotoxicity at 10 µM is -2.22%. On to `O=C(Cc1noc2ccccc12)N1CCCC1c1noc(C2CC2)n1` (configuration not stated), for which the cytotoxicity at 10 µM was determined as 61.5%. For `Cc1ccc(NC(=O)NCC2(N3CCOCC3)CCSC2)c(C)c1` (configuration not stated), the cytotoxicity at 10 µM was 1.15%.

On to `COCC1N(C(=O)N2CCOCC2)C2CCC1(O)CC2` (configuration not stated), for which the cytotoxicity at 10 µM was -0.791%. Under `Cc1cnc(N2CCC3(C2)C(=O)N(C)CCN3Cc2cccnc2)nc1` (configuration not stated) stands -6.98%; under `CCn1ncc2c1CN(C(=O)c1ccc3c(c1)OCO3)CC2COC` (configuration not stated), 8.7%; under `Cc1cnn(C2CCCN(C(=O)Cc3c(C)nn(C)c3C)C2)c1` (configuration not stated), -6.71%. The same measure for `COCc1noc(-c2ccc(N(C)Cc3ncccc3C)nc2)n1`: -0.0612%. Under `N#Cc1ccc(F)c(CNC(=O)NCCC(=O)NC2CCCC2)c1` stands -5.95%; under `CSc1ncc(CN2CC(Oc3c(C)cccc3C)C2)cn1`, 10.3%.

With `CC[C@H]1CN2CC[C@H]1C[C@@H]2CNC(=O)Nc1ccccc1`, the cytotoxicity at 10 µM was -0.989%. In the case of `CC(=O)OC1CN(c2nc3c(C)cccc3s2)C1`, the cytotoxicity at 10 µM was -5.14%. Turning to `O=C(NCc1cccs1)[C@@H]1CC[C@@H]2[C@@H](CCN2CC2CCC2)O1`, the cytotoxicity at 10 µM is -10.2%. Consider `CC(C)c1cccc(CSc2nnc(Cn3cncn3)o2)n1`, for which the cytotoxicity at 10 µM amounted to 13%. Under `Cc1noc(Cl)c1CCC(=O)N1CCc2sccc2C1` stands 2.65%; under `c1ccc(-c2nnc(CN3CCCC3Cn3cncn3)o2)cc1` (configuration not stated), -7.42%; under `CC(C)c1nn(C)c(N(C)C)c1CNCCC(=O)NC1CCCC1`, -6.63%.

As to `Cc1cccc(-c2ccc3nc(C4CCN(CC5CC5)CC4)nn3c2)c1`, the cytotoxicity at 10 µM was -12.2%.

On to `Cc1cc(CN2CCC(CNC(=O)c3ccc4[nH]cnc4c3)C2)[nH]n1` (configuration not stated), for which the cytotoxicity at 10 µM is -145%. Under `Cc1nn(-c2ncnc3[nH]cnc23)c2c1C(C(C)C)CC(=O)N2` (configuration not stated) stands 10.8%; under `c1cnc(N2C[C@H]3CCC[C@@H](CN4CCCC4)[C@H]3C2)nc1`, -4.22%; under `CN(C)c1cc(CNC(=O)c2ccc(Br)cc2F)ccn1`, -26%. Take `CC(C)c1nc(C2CCCN2Cc2ccon2)no1` (configuration not stated): the cytotoxicity at 10 µM was -3.5%. For the compound `COC1(CNC(=O)c2ccsc2)CCSC1` (configuration not stated), the cytotoxicity at 10 µM was -3.09%. Under `Cc1nccc(C2CN(S(=O)(=O)N(C)C)C2)n1` stands -5.44%; under `CN1C[C@@H](N)C[C@H]1c1nc(-c2ccc3c(c2)OCO3)no1`, -3.75%; under `Cc1ccc(CNCc2cc(Br)c3c(c2)OCO3)cc1`, 5.35%. Regarding `CCn1cc(C(=O)Nc2ccc(C)cc2C(=O)OC)cn1`, the cytotoxicity at 10 µM is 5.47%.

For `CN(CCc1ccccc1)Cc1cc(C(=O)N2CCN(C)C(=O)C2)no1`, the cytotoxicity at 10 µM is -11.6%.

`CC(c1nc(C(C)(C)C)no1)N1CCN(c2ccc(C#N)cn2)CC1` (configuration not stated): the cytotoxicity at 10 µM stood at 3.84%. On to `CN(Cc1ccco1)[C@@H]1CN(Cc2cccnc2)[C@@H]2CCCO[C@H]12`, for which the cytotoxicity at 10 µM is -79.8%. Turning to `CN(Cc1cc2n(n1)CCCNC2)Cc1n[nH]c2c1CCC2`, the cytotoxicity at 10 µM was 3.04%. Regarding `c1ccc(CNc2nc(N3CCOCC3)nc3nccnc23)cc1`, the cytotoxicity at 10 µM was determined as 10.5%. For `Cn1ccnc1CC1CCCN(C(=O)NCCOc2cccnc2)C1` (configuration not stated), the cytotoxicity at 10 µM is -5.19%. `CCC1CCCN(C(=O)NCc2cccnc2-n2cccn2)C1` (configuration not stated): the cytotoxicity at 10 µM was -0.734%. For `COCC(=O)N1CCC2(CC1)CC(COC)N(c1ncccn1)C2` (configuration not stated), the cytotoxicity at 10 µM was determined as 6.85%.

Take `O=S(=O)(NC1CC1)c1cccc(Br)c1`: the cytotoxicity at 10 µM is -3.52%.

Regarding `COC(=O)c1ccc(N2CCN(CC(=O)NC(N)=O)C(C)C2)cc1` (configuration not stated), the cytotoxicity at 10 µM was -4.54%.

With `Cc1ccc(S(=O)(=O)N(CCO)C2CC2)cc1N(C)C`, the cytotoxicity at 10 µM is -8.91%. `CC(C)c1noc(CCC(=O)N2CCSCC2)n1`: the cytotoxicity at 10 µM is -2.99%. In the case of `Cc1ccc(CNC(=O)NCCCn2nc3ccccn3c2=O)s1`, the cytotoxicity at 10 µM is -2.09%. Under `Cc1cc(NC(=O)CN(c2ccccc2)C(C)C)on1` stands -1.54%; under `COc1ccc(C(C)N2CCC(CO)CC2)cc1Cl` (configuration not stated), -51.1%; under `Cc1sc2nc(C(F)(F)F)nc(N3CCCN(C)CC3)c2c1C`, -26.8%. With `C[C@H]1C[C@H]2CN(C(=O)c3ccncn3)CC[C@@H]2O1`, the cytotoxicity at 10 µM was 4.93%. Turning to `Cc1nc2cc(C(=O)N(CCC#N)CC3CCCO3)ccc2[nH]1` (configuration not stated), the cytotoxicity at 10 µM was -0.58%. In the case of `O=C(Nc1ccccn1)C1CCN(Cc2cccc3c2OCCO3)CC1`, the cytotoxicity at 10 µM was -0.586%. With `Cc1cc(C)nc(NC2CCCN(CCCc3ccccc3)C2)n1` (configuration not stated), the cytotoxicity at 10 µM turned out to be 2.49%. `Cc1nc(CN2CCN(C(=O)C(C(C)C)n3cncn3)CC2)cs1` (configuration not stated): the cytotoxicity at 10 µM is -1.29%. In the case of `COc1ccc(CC(C)(O)CNC(=O)Cc2cccs2)cc1` (configuration not stated), the cytotoxicity at 10 µM worked out at 14.7%. Under `O=C(NCc1ccc(N2CCSCC2)cc1)NCc1cc[nH]n1` stands -0.645%; under `Cn1cnc(S(=O)(=O)NCCCN2CCCCCC2)c1Cl`, -9.53%. `CCc1ccccc1OCC(=O)Nc1ccnc(OCCN(C)C)c1`: the cytotoxicity at 10 µM was found to be 17.8%.

With `CCn1nc(C)c(CNC(=O)c2nnc3ccc(OC)cc3n2)c1C`, the cytotoxicity at 10 µM was found to be 6.58%. As for `CCCc1cc(C(=O)NC(C)c2ccccc2)n(C)n1` (configuration not stated), the cytotoxicity at 10 µM is -4.45%.

With `O=C(CCCc1cn[nH]c1)N1C[C@H](CO)C[C@H](CN2CCCC2)C1`, the cytotoxicity at 10 µM is -10.2%.

As to `CC1(C(=O)NCc2cccc(C(F)(F)F)c2)CCOCC1`, the cytotoxicity at 10 µM came out at 7.63%. Consider `CCc1noc(CNC2CCCN(Cc3noc(C4CC4)n3)C2)n1` (configuration not stated), for which the cytotoxicity at 10 µM is -25.6%.

On to `CC(NC(=O)N1CCNC(=O)CC1)c1ccc(C(F)(F)F)cc1` (configuration not stated), for which the cytotoxicity at 10 µM came out at 13.7%. Consider `COc1ccc(CC(=O)N2CCCC(Cn3cc(CN)nn3)C2)cc1` (configuration not stated), for which the cytotoxicity at 10 µM is 7.22%. Turning to `O=C(Cc1cn2ccsc2n1)N1CCCC(n2cccn2)C1` (configuration not stated), the cytotoxicity at 10 µM was -13.6%.

In the case of `O=C1N(Cc2ccc(F)c(F)c2)CCCC12CCN(C1CCCCC1)C2` (configuration not stated), the cytotoxicity at 10 µM is -0.268%.

As for `CCn1c(CN2CCN(CC(N)=O)CC2)nc2c(F)cccc21`, the cytotoxicity at 10 µM is -9.88%.

Consider `COc1ccc(Oc2nccnc2C2CCN(C(C)=O)CC2)cc1`, for which the cytotoxicity at 10 µM is -12.4%.

As for `Cc1cnn(CCC(=O)N2CCCC(c3nc(C)c(C)s3)C2)c1` (configuration not stated), the cytotoxicity at 10 µM is -19.2%. As for `Cc1cnn(CCC(=O)NCc2ccc(N(C)C)c(C)c2)c1`, the cytotoxicity at 10 µM is -3.03%. The same measure for `c1ccc2oc(N3CCn4c(nnc4C4CC4)C3)nc2c1`: 7.41%. In the case of `N#Cc1cc(F)ccc1Cn1cncn1`, the cytotoxicity at 10 µM stood at 11.4%. Turning to `NC(=O)C1CCCN1C1CCN(C(=O)c2ccc3c(c2)OCO3)CC1` (configuration not stated), the cytotoxicity at 10 µM turned out to be 1.59%. For the compound `COc1ccccc1CN1CCC2(CCC(C(=O)N(C)C)O2)CC1` (configuration not stated), the cytotoxicity at 10 µM was determined as 0.493%. The same measure for `O=C(Nc1ccc(F)cc1F)NC1(CO)CCOCC1`: -40.4%; for `Cn1cccc1C1CCCN1C(=O)NCCCn1cccn1` (configuration not stated): 19.2%.
